The values below come from paper PMC3381860 (Chemmedchem, 2011).

One data set has as its system HepG2. Description: Cytotoxicity against uninfected HepG2 cells. The settings on record: read-out: Cytotoxicity IC50 HepG2. The class given is cell-based.
Another data set deals with J774. The experiment in a line: Cytotoxicity against uninfected J774 cells. The class given is cell-based. The settings on record: read-out: Cytotoxicity IC50 J774.
Data set [1] is described as follows: Spectrophotometric titration of Fe. The class given is binding. Put shortly:
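Heme (Fe(III)PPIX) titrated with test compound from 1:1 to 16:1 mol equiv compound:heme at 23 °C in 40 % DMSO, 20 mM HEPES, pH 7.4. Soret-band and Q-band absorbance recorded after each addition. Spectra corrected for dilution by subtracting a reference cell.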

For data set [2], the system named is P. falciparum (3D7). Description: P. falciparum 3D7 proliferation. The data set is classed as cell-based, Plasmodium falciparum.
Data set [3] deals with P. falciparum HB3 (chloroquine-sensitive). Description: P. falciparum HB3 antiplasmodial activity. The settings on record: read-out: Antiplasmodial activity IC50 HB3. The class given is cell-based, Plasmodium falciparum.
In a further data set the test system is heme crystallization. Description: Parasite-free colorimetric heme crystallization inhibition. The class given is biochemical. The settings on record: molar equivalents of compound to heme.
The next data set concerns Vero. The experiment in a line: Cytotoxicity against uninfected Vero cells. The data set is classed as cell-based. As to conditions: for IC50: read-out: Cytotoxicity IC50 Vero, uninfected Vero cells.
Data set [4] concerns P. falciparum Dd2 (chloroquine-resistant). The experiment in a line: P. falciparum Dd2 antiplasmodial activity. The data set is classed as cell-based, Plasmodium falciparum. The settings on record: read-out: Antiplasmodial activity IC50 Dd2.
Data set [5] deals with P. falciparum (3D7). The settings on record: read-out: Antiplasmodial activity IC50 3D7, ref Hawley et al. [30]; cited from earlier work.
The test system of data set [6] is P. falciparum HB3 (chloroquine-sensitive). The settings on record: read-out: Antiplasmodial activity IC50 HB3, ref Hawley et al. [30]; cited from earlier work.
Where [7] appears, read: read-out: Antiplasmodial activity IC50 3D7, 3D7, chloroquine-sensitive.
[8] abbreviates: read-out: P. falciparum (3D7) IC50, 3D7 strain.

Where “and” joins values, the source holds several entries; their conditions need not be identical. Equal values may be shown once. Read-outs that look alike come from different tables or passages of the source.

What is called IC50 is the concentration at which inhibition is half-maximal. 18-acetylbromophycolide A [Compound 7]: the IC50 came out at 38500 nM in the data set on HepG2; 24700 nM with J774; 241 ± 52 nM in the data set on P. falciparum (3D7) [2] (setting [7]); 240 nM in the data set with P. falciparum (3D7) [2] (setting [8]); 431 ± 25 nM in [3]; 74000 nM in the data set with Vero. Further, the IC50 in data set [4] stood at 304 ± 8.4 nM. Further, in [1] (40 % DMSO, 20 mM HEPES, pH 7.4), the “decrease in Soret band (λ 402 nm) absorbance of Fe^IIIPPIX upon titration” value is listed as 25%. Further, the “Heme crystallization IC50” value in the data set with heme crystallization is 2.0 mol equiv and 2.0 ± 0.15 mol equiv. Also, in the data set on Vero (selectivity P. falciparum vs Vero), the “fold increase in activity for P. falciparum parasites over mammalian (Vero) cells” value was found to be 300 fold.

On to `C=C(C)[C@@H]1CC[C@](C)(O)[C@H](Br)CC[C@@]2(C)[C@H](Cc3cc(ccc3O)C(=O)O1)C(=C)CC[C@@H]2Br` [Compound 4, bromophycolide E], for which, in the data set with P. falciparum (3D7) [2] (setting [8]), the concentration for half-maximal inhibition (IC50) worked out at 820 nM.

As to `CC1=C2Cc3cc(ccc3O)C(=O)O[C@H](C(C)(C)Br)CC[C@](C)(O)[C@H](Br)CC[C@]2(C)[C@@H](Br)CC1` [Compound 1, bromophycolide A], the concentration for half-maximal inhibition (IC50) was 21300 nM in the data set with HepG2; 19000 nM in the data set with J774; 499 ± 51 nM with P. falciparum (3D7) [2] (setting [7]); 500 nM with P. falciparum (3D7) [2] (setting [8]); 493 ± 44 nM in data set [3]; 34600 nM in the data set on Vero. Also, the IC50 in data set [4] was 377 ± 92 nM. Further, in data set [1] (1:1 complexation model, 40 % DMSO, 20 mM HEPES, pH 7.4), the “association constant log K of Fe^IIIPPIX–compound complex” value was found to be 4.52 ± 0.18. In [1] (40 % DMSO, 20 mM HEPES, pH 7.4), the “decrease in Soret band (λ 402 nm) absorbance of Fe^IIIPPIX upon titration” value amounted to 45%. Also, the “binding concentration at half-maximum” value in data set [1] (spectrophotometric titration experiment) is 25 µM. Moreover, the “Heme crystallization IC50” value in the data set on heme crystallization is 2.5 mol equiv and 2.5 ± 0.13 mol equiv.

For the compound debromophycolide A [Compound 6], the “P. falciparum (3D7) IC50” value in the data set on P. falciparum (3D7) [2] (3D7 strain) is “completely inactive”. For the same compound, the IC50 in the data set on P. falciparum (3D7) [2] (setting [8]) is above 100000 nM.

With bromophycolide D [Compound 3], in the data set with P. falciparum (3D7) [2] (setting [8]), the IC50 was 350 nM.

Turning to `CC1=C2Cc3cc(ccc3O)C(=O)O[C@H](C(C)(C)O)CC[C@](C)(O)[C@H](Br)CC[C@]2(C)[C@@H](Br)CC1` [Compound 2, bromophycolide C], the concentration for half-maximal inhibition (IC50) in the data set on P. falciparum (3D7) [2] (setting [8]) was found to be 56000 nM.

In the case of `C=C(C)[C@@H]1CCC(C)(O)[C@H](Br)CC[C@@]2(C)C(=C(C)CC[C@@H]2Br)Cc2cc(ccc2O)C(=O)O1` (stereo partly shown) [Compound 5, bromophycolide M], the IC50 with P. falciparum (3D7) [2] (setting [8]) is 550 nM.

For `CCN(CC)Cc1cc(Nc2ccnc3cc(Cl)ccc23)ccc1O` [AMQ, amodiaquine, reference compound], the IC50 with P. falciparum (3D7) [5] is 7.8 nM; in data set [6] it was 8.5 nM. For the same compound, the “Heme crystallization IC50” value stood at 1.2 ± 0.19 mol equiv with heme crystallization and 1.2 mol equiv in the data set with heme crystallization (listed as amodiaquine).
